# According to ChEMBL document CHEMBL1828575, “Design, synthesis and antiproliferative activities of biarylolefins based on polyhydroxylated and carbohydrate scaffolds” (Eur J Med Chem, 2011):
# Columns and labels:
# Type in all cases: functional
# K562 = assay: Cytotoxicity against human K562 cells assessed as cellular growth at 10 uM after 48 hrs by SRB assay
# Procedure, shortened: (§1)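 NCI60 single-dose screen of cells in RPMI 1640 with 5% FBS and 2 mM L-glutamine, preincubated 24 h at 37 °C, 5% CO₂. Cells were then exposed 48 h to compound added from DMSO stock. TCA-fixed, stained with 0.4% SRB in 1% acetic acid, dye solubilised in 10 mM Tris base and read at 515 nm. Growth is given as percent of untreated control.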
# SW-620 = assay: Antitumor activity against human SW620 cells after 48 hrs by SRB assay; conditions: SW-620, 48 h
# Procedure, shortened: (§2)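 NCI60 panel cells grown in RPMI 1640 with 5% FBS and 2 mM L-glutamine, plated at 5000–40,000 cells/well and preincubated 24 h at 37 °C, 5% CO₂. Compound was added from DMSO at five concentrations, 10-fold or 1/2 log dilutions, then incubated 48 h.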
# HOP-62 = assay: Antitumor activity against human HOP62 cells after 48 hrs by SRB assay; conditions: HOP-62, 48 h
# Procedure, shortened: (§3)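 NCI60 panel in RPMI 1640 with 5% FBS and 2 mM L-glutamine. Cells were plated at 5000–40,000/well by doubling time, held 24 h, then time-zero plates were TCA-fixed. Five concentrations (10-fold or half-log dilutions of DMSO stocks) were applied for 48 h at 37 °C, 5% CO2. Cells were fixed with cold TCA (10% final adherent, 16% suspension) and stained with 0.4% SRB. Bound dye was dissolved in 10 mM Tris and read at 515 nm. GI50, TGI and LC50 were calculated per line.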
# MDA-MB-468 = assay: Antitumor activity against human MDA-MB-468 cells after 48 hrs by SRB assay; conditions: MDA-MB-468, 48 h; procedure, shortened: as §3
# NCI-H322M [1] = assay: Antitumor activity against human NCI-H322M cells after 48 hrs by SRB assay; procedure, shortened: as §3
# ACHN = assay: Cytotoxicity against human ACHN cells assessed as cellular growth at 10 uM after 48 hrs by SRB assay; procedure, shortened: as §1
# UACC-62 = assay: Cytotoxicity against human UACC62 cells assessed as cellular growth at 10 uM after 48 hrs by SRB assay
# Procedure, shortened: (§4)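 NCI-60 panel lines grown in RPMI 1640 with 5% FBS and 2 mM L-glutamine. Plated at 5000–40,000 cells/well and preincubated 24 h at 37 °C, 5% CO₂, with time-zero plates fixed in TCA. Compounds, dissolved in DMSO and diluted in medium, were applied for 48 h. Cells were TCA-fixed (10% final for adherent, 16% for suspension) and stained with 0.4% SRB in 1% acetic acid. Dye was solubilised in 10 mM Tris base and read at 515 nm; growth was expressed as a percentage of untreated control.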
# IGROV-1 = assay: Antitumor activity against human IGROV1 cells after 48 hrs by SRB assay; conditions: IGROV-1, 48 h; procedure, shortened: as §3
# OVCAR-3 = assay: Cytotoxicity against human OVCAR3 cells assessed as cellular growth at 10 uM after 48 hrs by SRB assay; procedure, shortened: as §4
# HOP-92 = assay: Antitumor activity against human HOP92 cells after 48 hrs by SRB assay; conditions: HOP-92, 48 h; procedure, shortened: as §3
# Malme-3M = assay: Antitumor activity against human MALME-3M cells after 48 hrs by SRB assay; procedure, shortened: as §3
# OVCAR-8 = assay: Cytotoxicity against human OVCAR8 cells assessed as cellular growth at 10 uM after 48 hrs by SRB assay; procedure, shortened: as §4
# LOX IMVI = assay: Cytotoxicity against human LOXIMVI cells assessed as cellular growth at 10 uM after 48 hrs by SRB assay; procedure, shortened: as §1
# SF-295 = assay: Cytotoxicity against human SF295 cells assessed as cellular growth at 10 uM after 48 hrs by SRB assay; procedure, shortened: as §4
# HT-29 = assay: Antiproliferative activity against human HT-29 cells after 48 hrs by SRB assay; conditions: HT-29, 48 h; procedure, shortened: as §3
# SF-268 = assay: Cytotoxicity against human SF268 cells assessed as cellular growth at 10 uM after 48 hrs by SRB assay; procedure, shortened: as §4
# NCI-H226 = assay: Cytotoxicity against human NCI-H226 cells assessed as cellular growth at 10 uM after 48 hrs by SRB assay; procedure, shortened: as §4
# PC-3 = assay: Antitumor activity against human PC3 cells after 48 hrs by SRB assay; conditions: PC-3, 48 h; procedure, shortened: as §3
# SF-539 = assay: Antitumor activity against human SF539 cells after 48 hrs by SRB assay; conditions: SF-539, 48 h; procedure, shortened: as §2
# CCRF-CEM = assay: Cytotoxicity against human CCRF-CEM cells assessed as cellular growth at 10 uM after 48 hrs by SRB assay; procedure, shortened: as §1
# NCI-H322M [2] = assay: Cytotoxicity against human NCI-H322M cells assessed as cellular growth at 10 uM after 48 hrs by SRB assay; procedure, shortened: as §4
# SNB-75 = assay: Cytotoxicity against human SNB75 cells assessed as cellular growth at 10 uM after 48 hrs by SRB assay; procedure, shortened: as §4
# HCT-116 = assay: Cytotoxicity against human HCT116 cells assessed as cellular growth at 10 uM after 48 hrs by SRB assay; procedure, shortened: as §1
# RPMI-8226 = assay: Antitumor activity against human RPMI8226 cells after 48 hrs by SRB assay; conditions: RPMI-8226, 48 h; procedure, shortened: as §3
# SR = assay: Cytotoxicity against human SR cells assessed as cellular growth at 10 uM after 48 hrs by SRB assay; procedure, shortened: as §4
# [3] = read-out: LC50 (the source's name)
# [4] = read-out: pLC50 (the source's name) (converted)
structure (smiles),measurement,setting,value
COc1ccc(/C(=C2\O[C@@H]([C@H]3COC(C)(C)O3)[C@H]3OC(C)(C)O[C@@H]23)c2cc(OC)c(OC)c(OC)c2)cc1O,Activity,K562,10.18%
same,GI50,SW-620; read-out: GI50,7.28 µM
same,CC50,SW-620; [3],> 100 µM
same,TGI,SW-620; read-out: TGI,> 100 µM
same,GI50,SW-620; read-out: pGI50 (converted),7.24 µM
same,CC50,SW-620; [4],> 100 µM
same,TGI,SW-620; read-out: pTGI,> 100 µM
same,GI50,HOP-62,10.9 µM
same,TGI,HOP-62,34.7 µM
same,CC50,HOP-62; [3],> 100 µM
same,GI50,MDA-MB-468; read-out: GI50,17.8 µM
same,CC50,MDA-MB-468; [3],> 100 µM
same,TGI,MDA-MB-468; read-out: TGI,63.6 µM
same,GI50,MDA-MB-468; read-out: pGI50 (converted),25.7 µM
same,CC50,MDA-MB-468; [4],> 100 µM
same,TGI,MDA-MB-468; read-out: pTGI (converted),63.1 µM
same,GI50,NCI-H322M [1]; read-out: GI50,9.6 µM
same,CC50,NCI-H322M [1]; [3],> 100 µM
same,TGI,NCI-H322M [1]; read-out: TGI,> 100 µM
same,GI50,NCI-H322M [1]; read-out: pGI50 (converted),9.55 µM
same,CC50,NCI-H322M [1]; [4],> 100 µM
same,TGI,NCI-H322M [1]; read-out: pTGI,> 100 µM
same,Activity,ACHN,49.46%
same,Activity,UACC-62,82.85%
same,GI50,IGROV-1; read-out: GI50,45.1 µM
same,CC50,IGROV-1; [3],> 100 µM
same,TGI,IGROV-1; read-out: TGI,> 100 µM
same,GI50,IGROV-1; read-out: pGI50 (converted),44.7 µM
same,CC50,IGROV-1; [4],> 100 µM
same,TGI,IGROV-1; read-out: pTGI,> 100 µM
same,Activity,OVCAR-3,58.27%
same,GI50,HOP-92,4 µM
same,TGI,HOP-92,38.3 µM
same,CC50,HOP-92; [3],> 100 µM
same,GI50,Malme-3M,2.07 µM
same,LC50 (concentration killing 50% of cells present at time zero),Malme-3M,> 100 µM
same,TGI,Malme-3M,5.59 µM
same,Activity,OVCAR-8,96.09%
same,Activity,LOX IMVI,47.56%
same,Activity,SF-295,77.57%
same,LC50 (50% net cell kill),HT-29,> 100 µM
same,GI50,HT-29; read-out: GI50,4.1 µM
same,TGI,HT-29; read-out: TGI,17.8 µM
same,GI50,HT-29; read-out: pGI50 (converted),4.07 µM
same,CC50,HT-29; [4],> 100 µM
same,TGI,HT-29; read-out: pTGI (converted),17.8 µM
same,Activity,SF-268,37.84%
same,Activity,NCI-H226,112.98%
same,CC50,PC-3; [3],> 100 µM
same,TGI,PC-3; read-out: TGI,> 100 µM
same,GI50,PC-3; read-out: pGI50 (converted),4.17 µM
same,CC50,PC-3; [4],> 100 µM
same,TGI,PC-3; read-out: pTGI,> 100 µM
same,GI50,SF-539,3.15 µM
same,TGI,SF-539,8.75 µM
same,CC50,SF-539; [3],86 µM
same,Activity,CCRF-CEM,60.8%
same,Activity,NCI-H322M [2],91.51%
same,Activity,SNB-75,24.26%
same,Activity,HCT-116,78.08%
same,LC50 (concentration killing 50% of starting cells),RPMI-8226,> 100 µM
same,GI50,RPMI-8226; read-out: GI50,4.82 µM
same,TGI,RPMI-8226; read-out: TGI,34 µM
same,GI50,RPMI-8226; read-out: pGI50 (converted),4.79 µM
same,CC50,RPMI-8226; [4],> 100 µM
same,TGI,RPMI-8226; read-out: pTGI (converted),33.9 µM
same,Activity,SR,-13.6%
